Values joined by “and” are separate entries in the source; they are usually repeats but may differ in a detail not shown here. Equal values may be shown once.
Legend:
Type in all cases: toxicity, cell-based
Fibroblast = assay: Multiplex assay against human fibroblast; conditions: number of replicates 2
Procedure, shortened: (§1)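 Live cells carried four stains from seeding: Hoechst33342, BioTracker Green Microtubule Cytoskeleton Dye, MitoTracker Red and Annexin V Alexa Fluor 680. They were imaged on a CQ1 microscope at 37°C and 5% CO2 after compound addition. Using CellPathfinder machine-learning gating, cells were split into Hoechst high-intensity objects or normal cells, normal cells into healthy, pyknosed or fragmented nuclei, and pyknosed cells into mitotic or apoptotic; tubulin, mitochondrial-mass and membrane-permeability phenotypes are per cents of healthy-nucleus cells.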

U2OS = assay: Multiplex assay against U2OS; conditions: human, number of replicates 2; procedure, shortened: as §1
HEK-293T = assay: Multiplex assay against HEK293T; conditions: human, number of replicates 2; procedure, shortened: as §1
[1] = 12 h, 1 µM, compound concentration 1 uM
[2] = 12 h, 10 µM, compound concentration 10 uM
[3] = 24 h, 1 µM, compound concentration 1 uM
[4] = 24 h, 10 µM, compound concentration 10 uM
[5] = 48 h, 1 µM, compound concentration 1 uM
[6] = 48 h, 10 µM, compound concentration 10 uM

## CS(=O)(=O)c1ccc(C(=O)Nc2cccc(COc3ccc(Br)cc3CNCCO)c2)c(Cl)c1.O=CO
Fibroblast; [1]
  Population Apoptotic (%): 37% and 48%
  Population Hoechst High Intensity Objects (%): 0%
  Population Mitotic Cells (%): 62% and 51%
  Total Cell Count: 153 and 242
Fibroblast; [2]
  Population Apoptotic (%): 58% and 47%
  Population Hoechst High Intensity Objects (%): 0%
  Population Mitotic Cells (%): 41% and 52%
  Population Pyknosed Nuclei (%): 28%
  Total Cell Count: 238 and 244
Fibroblast; [3]
  Population Apoptotic (%): 70% and 59%
  Population Hoechst High Intensity Objects (%): 0%
  Population Mitotic Cells (%): 30% and 40%
  Population Pyknosed Nuclei (%): 20% and 18%
  Total Cell Count: 148 and 236
Fibroblast; [4]
  Population Apoptotic (%): 80% and 67%
  Population Hoechst High Intensity Objects (%): 2% and 0%
  Population Mitotic Cells (%): 20% and 32%
  Population Pyknosed Nuclei (%): 28%
  Total Cell Count: 232 and 267
Fibroblast; [5]
  Population Apoptotic (%): 80% and 74%
  Population Hoechst High Intensity Objects (%): 0%
  Population Mitotic Cells (%): 19% and 25%
  Population Pyknosed Nuclei (%): 16% and 15%
  Total Cell Count: 153 and 246
Fibroblast; [6]
  Population Apoptotic (%): 85% and 77%
  Population Hoechst High Intensity Objects (%): 2% and 0%
  Population Mitotic Cells (%): 22%
  Total Cell Count: 247 and 259
U2OS; [1]
  Population Apoptotic (%): 50% and 66%
  Population Healthy Nuclei (%): 74% and 84%
  Population Mitotic Cells (%): 50% and 33%
U2OS; [2]
  Population Apoptotic (%): 66% and 50%
  Population Healthy Nuclei (%): 73%
  Population Mitotic Cells (%): 33% and 50%
U2OS; [3]
  Population Apoptotic (%): 75% and 87%
  Population Healthy Nuclei (%): 79% and 82%
  Population Mitotic Cells (%): 25% and 12%
  Population Pyknosed Nuclei (%): 15%
U2OS; [4]
  Population Apoptotic (%): 66% and 74%
  Population Healthy Nuclei (%): 59% and 66%
  Population Mitotic Cells (%): 33% and 25%
  Population Pyknosed Nuclei (%): 34% and 27%
U2OS; [5]
  Population Apoptotic (%): 83%
  Population Healthy Nuclei (%): 83% and 88%
  Population Mitotic Cells (%): 36% and 16%
  Population Pyknosed Nuclei (%): 9%
U2OS; [6]
  Population Apoptotic (%): 91% and 85%
  Population Healthy Nuclei (%): 46% and 62%
  Population Mitotic Cells (%): 8%
  Population Pyknosed Nuclei (%): 45% and 27%
HEK-293T; [1]
  Population Apoptotic (%): 64% and 58%
  Population Healthy Nuclei (%): 78% and 83%
  Population Mitotic Cells (%): 35% and 41%
  Total Cell Count: 423 and 657
HEK-293T; [2]
  Population Apoptotic (%): 66%
  Population Healthy Nuclei (%): 81% and 80%
  Population Mitotic Cells (%): 33%
  Total Cell Count: 566 and 616
HEK-293T; [3]
  Population Apoptotic (%): 42% and 53%
  Population Healthy Nuclei (%): 83% and 80%
  Population Mitotic Cells (%): 57% and 46%
  Total Cell Count: 974 and 659
HEK-293T; [4]
  Population Apoptotic (%): 65% and 72%
  Population Healthy Nuclei (%): 78% and 75%
  Population Mitotic Cells (%): 34% and 28%
  Total Cell Count: 498 and 611
HEK-293T; [5]
  Population Apoptotic (%): 36% and 25%
  Population Healthy Nuclei (%): 82% and 85%
  Population Mitotic Cells (%): 63% and 75%
  Total Cell Count: 1468 and 2063
HEK-293T; [6]
  Population Apoptotic (%): 82%
  Population Healthy Nuclei (%): 77% and 78%
  Population Mitotic Cells (%): 36% and 17%
  Total Cell Count: 828 and 933
